{"data": "Results collected from several papers", "target": "Ephrin type-B receptor 4 (EPHB4, Homo sapiens, UniProt P54760)", "Residues used in one study (P54760 16-987)": "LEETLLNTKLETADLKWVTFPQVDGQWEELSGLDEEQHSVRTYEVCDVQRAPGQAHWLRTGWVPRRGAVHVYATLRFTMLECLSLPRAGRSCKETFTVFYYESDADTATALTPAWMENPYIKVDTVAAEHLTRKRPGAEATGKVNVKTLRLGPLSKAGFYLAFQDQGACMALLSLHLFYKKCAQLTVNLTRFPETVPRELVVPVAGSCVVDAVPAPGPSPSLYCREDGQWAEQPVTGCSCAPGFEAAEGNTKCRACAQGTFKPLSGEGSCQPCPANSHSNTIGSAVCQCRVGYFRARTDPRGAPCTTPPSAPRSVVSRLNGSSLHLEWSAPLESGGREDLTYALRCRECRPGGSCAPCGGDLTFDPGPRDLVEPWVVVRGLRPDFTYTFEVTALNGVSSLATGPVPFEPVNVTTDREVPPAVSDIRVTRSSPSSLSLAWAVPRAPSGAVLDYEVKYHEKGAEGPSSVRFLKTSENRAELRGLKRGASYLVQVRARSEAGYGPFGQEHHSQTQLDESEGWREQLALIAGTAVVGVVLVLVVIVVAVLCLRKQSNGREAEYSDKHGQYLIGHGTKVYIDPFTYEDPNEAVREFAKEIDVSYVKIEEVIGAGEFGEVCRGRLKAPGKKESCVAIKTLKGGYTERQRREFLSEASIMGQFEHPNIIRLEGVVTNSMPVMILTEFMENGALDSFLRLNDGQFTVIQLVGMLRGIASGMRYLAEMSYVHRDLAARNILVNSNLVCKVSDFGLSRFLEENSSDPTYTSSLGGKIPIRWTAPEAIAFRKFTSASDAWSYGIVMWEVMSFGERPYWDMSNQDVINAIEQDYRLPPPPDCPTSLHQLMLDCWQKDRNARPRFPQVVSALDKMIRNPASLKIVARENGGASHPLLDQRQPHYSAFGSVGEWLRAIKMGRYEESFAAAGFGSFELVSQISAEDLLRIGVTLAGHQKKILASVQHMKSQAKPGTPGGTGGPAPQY"}
{"Structure (SMILES)": "CCOc1cc(-c2nncn2C)ccc1Nc1ncc2cc(C)nc(NCC(C)(C)C)c2n1", "test": "enzyme activity, inhibitor, FRET", "setting": "1 µM", "quantity": "inhibition", "value": "< 15%"}
{"Structure (SMILES)": "O=C(Nc1cnn(-c2csc(C(=O)NC3COC3)c2)c1)Nc1c(F)cccc1Cl", "test": "enzyme activity, inhibitor", "setting": "5 µM", "quantity": "remaining activity", "value": "98.1%"}
{"Structure (SMILES)": "O=C1Nc2ccc(Cl)cc2C1=Cc1cc(Cl)c(O)c(Cl)c1", "test": "cell-free assay", "setting": "0.5 µM", "quantity": "remaining signal", "value": "100%"}
{"Structure (SMILES)": "CSc1cccnc1N1CCN(Cc2nc3ccccc3[nH]2)CC1", "test": "cell-free assay, competition with immobilised ligand", "setting": "1 µM", "quantity": "remaining binding", "value": "100%"}
{"Structure (SMILES)": "Nc1ncnc2occ(-c3ccc(NC(=O)Nc4cc(C(F)(F)F)ccc4F)cc3)c12", "test": "cell-free assay", "setting": "20 µM", "quantity": "remaining signal", "value": "0%"}
{"Structure (SMILES)": "CN(C)CC#Cc1ccc(OCCCc2sc(N3CCc4cccc(C(=O)Nc5nc6ccccc6s5)c4C3)nc2C(=O)O)c(F)c1", "test": "cell-free assay, competition with immobilised ligand", "setting": "1 µM", "quantity": "remaining binding", "value": "100%"}
{"Structure (SMILES)": "Cc1cc(NC(=O)c2cccc3cc(-c4cccc5[nH]nc(N)c45)ccc23)ccc1F", "test": "enzyme activity, inhibitor", "setting": "0.1 µM", "quantity": "activity vs control", "value": "109%"}
{"Structure (SMILES)": "COc1cc2ncnc(Nc3ccc(Oc4ccccc4)c(C)c3C)c2cc1OC", "test": "enzyme activity, inhibitor", "setting": "1 µM", "quantity": "inhibition", "value": "3%"}
{"Structure (SMILES)": "Oc1cccc(-c2nc(N3CCOCC3)c3oc4ncccc4c3n2)c1", "test": "enzyme activity, inhibitor", "setting": "10 µM", "quantity": "remaining activity", "value": "86%"}
{"Structure (SMILES)": "CO[C@H]1CC[C@H](CNc2ccc(S(=O)(=O)NC(=O)c3ccc(N4CCN(CC5=C(c6ccc(Cl)cc6)CC(C)(C)CC5)CC4)cc3Oc3cnc4[nH]ccc4c3)cc2[N+](=O)[O-])CC1", "test": "cell-free assay, competition with immobilised ligand", "setting": "1 µM", "quantity": "remaining binding", "value": "100%"}
{"Structure (SMILES)": "COc1cc(Nc2cnc(C#N)c(O[C@H](C)CN(C)C)n2)ncc1-c1cnn(C)c1", "test": "enzyme activity, inhibitor, radiometric", "setting": "10 µM", "quantity": "remaining activity", "value": "88%"}
{"Structure (SMILES)": "CC(C)(C)c1nc2c(s1)c1nc(N)ncc1c1ccc(NS(=O)(=O)c3c(F)cccc3F)c(F)c12", "test": "enzyme activity, inhibitor, radiometric", "setting": "1 µM", "quantity": "remaining activity", "value": "93%"}
{"Structure (SMILES)": "Cc1cc(NC(=O)c2cccc(S(F)(F)(F)(F)F)c2)cc(-n2ccn3nc(-c4cccnc4)cc23)c1", "test": "cell-free assay, competition with immobilised ligand", "setting": "1 µM", "quantity": "remaining binding", "value": "100%"}
{"Structure (SMILES)": "Oc1ccc(-c2nc(-c3ccncc3)c(-c3ccc(F)cc3)[nH]2)cc1", "test": "cell-free assay", "setting": "0.5 µM", "quantity": "remaining signal", "value": "89%"}
{"Structure (SMILES)": "CC(C)(O)[C@H]1CC[C@H](Nc2ccc3ncc(-c4cccc(C(F)(F)F)c4)n3n2)CC1", "test": "enzyme activity, inhibitor", "setting": "1 µM", "quantity": "remaining activity", "value": "78.2%"}
{"Structure (SMILES)": "Cc1[nH]c(/C=C2\\C(=O)Nc3ccc(F)cc32)c(C)c1C(=O)N[C@H]1CCN(C(=O)N(C)C)C1", "test": "enzyme activity, inhibitor", "setting": "1 µM", "quantity": "remaining activity", "value": "101%"}
{"Structure (SMILES)": "Cc1cnc(NC2CCOCC2)nc1-n1cnc(C(=O)NC(CN)c2cc(F)cc(Cl)c2)c1 (stereo not drawn)", "test": "enzyme activity, inhibitor, radiometric", "setting": "1 µM", "quantity": "remaining activity", "value": "89%"}
{"Structure (SMILES)": "CCCS(=O)(=O)Nc1ccc(F)c(C(=O)c2c[nH]c3ncc(-c4ccc(Cl)cc4)cc23)c1F", "test": "enzyme activity, inhibitor", "setting": "1 µM", "quantity": "inhibition", "value": "< 20%"}
{"Structure (SMILES)": "CNC(=O)c1cc2c(Oc3ccc(NC(=O)C4(C(=O)Nc5ccc(F)cc5)CC4)cc3)ccnc2cc1OC", "test": "enzyme activity, inhibitor, radiometric", "setting": "1 µM", "quantity": "inhibition", "value": "83%"}
{"Structure (SMILES)": "Cn1c(=O)n(-c2ccc(C(C)(C)C#N)cc2)c2c3cc(-c4cnc5ccccc5c4)ccc3ncc21", "test": "enzyme activity, inhibitor", "setting": "10 µM", "quantity": "remaining activity", "value": "99%"}
{"Structure (SMILES)": "N#Cc1ccc(Nc2ccc3[nH]c(=O)[nH]c3c2)c(Cl)c1", "test": "cell-free assay, competition with immobilised ligand", "setting": "1 µM", "quantity": "remaining binding", "value": "98%"}
{"Structure (SMILES)": "c1ccc(CNc2nc(N3CCOc4ccccc43)nc3c2CCCC3)cc1", "test": "target engagement in cells, inhibitor, chemoproteomics", "setting": "20 mM", "quantity": "inhibition", "value": "-4%"}
{"Structure (SMILES)": "COc1ccc(COc2ccc(Cc3cnc(N)nc3N)cc2OC)cc1", "test": "cell-free assay", "setting": "0.5 µM", "quantity": "remaining signal", "value": "90.5%"}
{"Structure (SMILES)": "O=C(NCc1ncc(C(F)(F)F)cc1Cl)c1ccc2c(c1)C1(CCS(=O)(=O)CC1)[C@H](C1CC1)N2S(=O)(=O)c1ccc(F)cc1", "test": "cell-free assay, competition with immobilised ligand", "setting": "1 µM", "quantity": "remaining binding", "value": "100%"}
{"Structure (SMILES)": "CC/C(=N\\NC(=O)NCc1cccc(O)c1)c1ccc(O)c(C)c1O", "test": "enzyme activity, inhibitor", "setting": "0.1 µM", "quantity": "inhibition", "value": "0.2%"}
{"Structure (SMILES)": "CNCc1ccc(-c2cc(-c3nc(-c4ccc(S(=O)(=O)C(C)C)cc4)cnc3N)on2)cc1", "test": "enzyme activity, inhibitor", "setting": "2 µM", "quantity": "inhibition", "value": "10%"}
{"Structure (SMILES)": "CC1=C(C#N)[C@@H](c2ccc3[nH]nc(C)c3c2)C(C#N)=C(c2ccc(Cl)cc2)N1", "test": "cell-free assay, competition with immobilised ligand", "setting": "1 µM", "quantity": "remaining binding", "value": "100%"}
{"Structure (SMILES)": "C[S+]([O-])c1ccc(-c2nc(-c3ccncc3)c(-c3ccc(F)cc3)[nH]2)cc1 (stereo not drawn)", "test": "cell-free assay", "setting": "0.5 µM", "quantity": "remaining signal", "value": "91.1%"}
{"Structure (SMILES)": "CN([C@@H]1CCc2c(CC(=O)O)c3cc(S(C)(=O)=O)ccc3n2C1)S(=O)(=O)c1ccc(F)cc1", "test": "cell-free assay, competition with immobilised ligand", "setting": "1 µM", "quantity": "remaining binding", "value": "95%"}
{"Structure (SMILES)": "COc1cccc2c(NCc3ccccc3)nc(-n3c(N)nc4ccccc43)nc12", "test": "target engagement in cells, inhibitor, chemoproteomics", "setting": "20 mM", "quantity": "inhibition", "value": "-8.8%"}
